From ChEMBL document CHEMBL4196201, “Discovery of N-(4-{[5-Fluoro-7-(2-methoxyethoxy)quinazolin-4-yl]amino}phenyl)-2-[4-(propan-2-yl)-1 H-1,2,3-triazol-1-yl]acetamide (AZD3229), a Potent Pan-KIT Mutant Inhibitor for the Treatment of Gastrointestinal Stromal Tumors” (J Med Chem, 2018)
In brackets after ≈: the same amount, converted by molar mass. Activity calls are given as the source filed them. The calls are words filed in the database; no cut-off is given here.

Tests used:
[1] = Oral bioavailability in Han Wistar rat at […]; assay type: ADME, organism-based; details: in vivo
[2] = tested on: BaF3; test: Antitumor activity against mouse BA/F3 cells expressing Kit exon 11 deletion (557 to 558 residues) and V654 mutant (unknown origin) allografted in CB17 SCID mouse assessed as tumor regression at 20 mg/kg, po bid measured on last day of dosing; assay type: functional
Summary of the method: (§1)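 Ba/F3 cells bearing the KIT exon 11 del/D816H or exon 11 del/V654A mutation were grown as allografts in mice. Compounds were given p.o. once (QD) or twice daily (BD), and vehicle was given BD p.o. Tumor growth inhibition and regression (%) were taken on the last day of dosing. p-values were calculated relative to vehicle.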

[3] = molecular target: Vascular endothelial growth factor receptor 2 (Homo sapiens) (UniProt P35968)
Chain of Vascular endothelial growth factor receptor 2 (Homo sapiens) (P35968 whole entry, the tested form may be a part): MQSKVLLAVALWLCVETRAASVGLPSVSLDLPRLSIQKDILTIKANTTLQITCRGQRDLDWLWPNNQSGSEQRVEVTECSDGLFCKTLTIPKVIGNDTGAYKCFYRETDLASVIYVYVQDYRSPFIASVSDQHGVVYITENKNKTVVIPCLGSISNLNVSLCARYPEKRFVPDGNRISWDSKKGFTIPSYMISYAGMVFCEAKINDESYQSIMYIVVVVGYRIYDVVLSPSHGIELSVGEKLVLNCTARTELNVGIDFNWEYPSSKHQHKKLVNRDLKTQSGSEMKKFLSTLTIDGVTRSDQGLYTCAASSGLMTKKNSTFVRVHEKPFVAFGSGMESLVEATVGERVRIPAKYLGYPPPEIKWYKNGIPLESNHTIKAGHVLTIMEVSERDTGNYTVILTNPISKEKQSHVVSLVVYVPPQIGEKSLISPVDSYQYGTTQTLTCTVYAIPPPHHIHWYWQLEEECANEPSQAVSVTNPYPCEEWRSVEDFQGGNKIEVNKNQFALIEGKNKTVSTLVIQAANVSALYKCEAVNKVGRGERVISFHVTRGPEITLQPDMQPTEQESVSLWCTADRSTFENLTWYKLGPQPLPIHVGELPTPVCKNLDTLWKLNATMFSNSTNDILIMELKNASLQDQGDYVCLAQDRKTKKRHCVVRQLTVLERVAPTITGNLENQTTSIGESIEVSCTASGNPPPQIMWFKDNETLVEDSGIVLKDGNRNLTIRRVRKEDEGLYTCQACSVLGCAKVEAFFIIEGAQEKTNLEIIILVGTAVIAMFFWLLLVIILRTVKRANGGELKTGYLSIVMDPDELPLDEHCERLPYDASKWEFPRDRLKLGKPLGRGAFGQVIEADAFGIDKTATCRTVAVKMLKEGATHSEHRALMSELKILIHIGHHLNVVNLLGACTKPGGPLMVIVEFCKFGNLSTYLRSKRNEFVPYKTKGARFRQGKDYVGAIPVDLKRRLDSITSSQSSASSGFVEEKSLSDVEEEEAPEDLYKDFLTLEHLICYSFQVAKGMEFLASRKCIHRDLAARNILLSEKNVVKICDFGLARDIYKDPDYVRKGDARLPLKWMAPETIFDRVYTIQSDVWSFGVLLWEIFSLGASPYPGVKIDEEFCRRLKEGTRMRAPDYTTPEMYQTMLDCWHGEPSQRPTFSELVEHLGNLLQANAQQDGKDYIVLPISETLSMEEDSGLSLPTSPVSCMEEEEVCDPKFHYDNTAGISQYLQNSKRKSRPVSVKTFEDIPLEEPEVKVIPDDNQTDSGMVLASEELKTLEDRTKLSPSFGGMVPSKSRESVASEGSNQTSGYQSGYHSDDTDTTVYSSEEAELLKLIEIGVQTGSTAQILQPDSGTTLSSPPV

[4] = tested on: Mus musculus; test: Inhibition of Kit exon 11 deletion (557 to 558 residues) and D816H mutant (unknown origin) transfected in mouse BA/F3 cells allografted in CB17 SCID mouse assessed as reduction in ERK phosphorylation at 20 mg/kg, po administered as single dose measured after 8 hrs; assay type: functional, organism-based
Summary of the method: (§2)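 A single 20 mg/kg p.o. dose was given to mice carrying exon 11 del/D816H Ba/F3 allografts. Tumor pKIT, pERK and pAKT were measured over a timecourse, with free compound cover tracked in the same study.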

[5] = Oral bioavailability in CD1 mouse at 21 umol/kg; assay type: ADME, organism-based; details: in vivo
Summary of the method: (§3)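 PK was run in CD1 mice with an iv dose of 10 μMol/kg and an oral dose of 21 μMol/kg. Cl, Vdss, t1/2 and F% were derived.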

[6] = tested on: BaF3; test: Antitumor activity against mouse BA/F3 cells expressing Kit exon 11 deletion (557 to 558 residues) and D816H mutant (unknown origin) allografted in CB17 SCID mouse assessed as tumor regression at 2 mg/kg, po bid measured on last day of dosing; assay type: functional; summary of the method: as §1
[7] = tested on: BaF3; test: Antitumor activity against mouse BA/F3 cells expressing Kit exon 11 deletion (557 to 558 residues) and V654 mutant (unknown origin) allografted in CB17 SCID mouse assessed as inhibition of tumor growth at 2 mg/kg, po bid measured on last day of dosing; assay type: functional; details: read-out: TGI; summary of the method: as §1
[8] = tested on: Mast/stem cell growth factor receptor Kit (Homo sapiens), P10721 [UNDEFINED MUTATION]
Chain of Mast/stem cell growth factor receptor Kit (Homo sapiens), P10721 [UNDEFINED MUTATION] (P10721 whole entry, looked up, stated change not applied, the tested form may be a part): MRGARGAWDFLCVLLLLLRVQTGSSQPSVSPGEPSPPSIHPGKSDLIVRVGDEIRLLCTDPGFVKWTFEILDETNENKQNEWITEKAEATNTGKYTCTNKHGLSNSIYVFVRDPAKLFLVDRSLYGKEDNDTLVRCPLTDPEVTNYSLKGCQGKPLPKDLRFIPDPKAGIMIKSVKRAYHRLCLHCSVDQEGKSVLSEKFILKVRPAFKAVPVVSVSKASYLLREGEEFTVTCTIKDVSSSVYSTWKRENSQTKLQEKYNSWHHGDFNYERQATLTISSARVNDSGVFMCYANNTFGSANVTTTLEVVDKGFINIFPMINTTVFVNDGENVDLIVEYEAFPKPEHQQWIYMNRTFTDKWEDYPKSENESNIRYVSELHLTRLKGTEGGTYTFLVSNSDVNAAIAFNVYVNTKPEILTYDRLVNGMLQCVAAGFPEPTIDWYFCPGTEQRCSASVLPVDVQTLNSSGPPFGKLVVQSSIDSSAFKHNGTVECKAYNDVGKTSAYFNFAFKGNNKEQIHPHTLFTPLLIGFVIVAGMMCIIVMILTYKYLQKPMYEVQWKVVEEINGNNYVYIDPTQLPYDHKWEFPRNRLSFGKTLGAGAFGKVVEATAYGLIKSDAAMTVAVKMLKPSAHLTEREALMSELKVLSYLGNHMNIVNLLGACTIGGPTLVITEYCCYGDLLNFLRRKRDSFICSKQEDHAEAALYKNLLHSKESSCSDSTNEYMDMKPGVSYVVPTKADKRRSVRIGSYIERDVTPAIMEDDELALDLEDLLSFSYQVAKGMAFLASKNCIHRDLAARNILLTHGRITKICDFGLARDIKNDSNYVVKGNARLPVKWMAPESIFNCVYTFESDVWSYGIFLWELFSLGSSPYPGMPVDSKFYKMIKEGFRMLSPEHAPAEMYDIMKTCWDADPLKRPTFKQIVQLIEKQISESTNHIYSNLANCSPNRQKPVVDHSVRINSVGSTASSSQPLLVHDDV

[9] = tested on: BaF3; test: Antitumor activity against mouse BA/F3 cells expressing Kit exon 11 deletion (557 to 558 residues) and D816H mutant (unknown origin) allografted in CB17 SCID mouse assessed as inhibition of tumor growth at 2 mg/kg, po bid measured on last day of dosing; assay type: functional; details: read-out: TGI; summary of the method: as §1
[10] = Efflux ratio in human Caco2 cells at 10 uM at pH 6.5; details: Caco-2, pH 6.5
[11] = tested on: Mast/stem cell growth factor receptor Kit (Homo sapiens), P10721 [UNDEFINED MUTATION]; remark: listed apart in the source
[12] = molecular target: Mast/stem cell growth factor receptor Kit (Homo sapiens) (UniProt P10721)
Chain of Mast/stem cell growth factor receptor Kit (Homo sapiens) (P10721 whole entry): as the sequence (P10721 whole entry, looked up, stated change not applied, the tested form may be a part) above

[13] = Solubility in pH 6.5 phosphate buffer at 37 degC; assay type: physicochemical
Summary of the method: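 Solubility of crystalline Form A was measured in pH6.5 phosphate buffer at 37°C.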

[14] = tested on: BaF3; test: Antitumor activity against mouse BA/F3 cells expressing Kit exon 11 deletion (557 to 558 residues) and D816H mutant (unknown origin) allografted in CB17 SCID mouse assessed as tumor regression at 20 mg/kg, po bid measured on last day of dosing; assay type: functional; summary of the method: as §1
[15] = tested on: BaF3; test: Antitumor activity against mouse BA/F3 cells expressing Kit exon 11 deletion (557 to 558 residues) and D816H mutant (unknown origin) allografted in CB17 SCID mouse assessed as inhibition of tumor growth at 20 mg/kg, po bid measured on last day of dosing; assay type: functional; details: read-out: TGI; summary of the method: as §1
[16] = Clearance in CD1 mouse at 10 umol/kg, iv; assay type: ADME, organism-based; details: in vivo; summary of the method: as §3
[17] = tested on: Mus musculus; test: Inhibition of Kit exon 11 deletion (557 to 558 residues) and D816H mutant (unknown origin) transfected in mouse BA/F3 cells allografted in CB17 SCID mouse assessed as reduction in ERK phosphorylation at 20 mg/kg, po administered as single dose measured after 24 hrs; assay type: functional, organism-based; summary of the method: as §2
[18] = Oral bioavailability in dog at […]; assay type: ADME, organism-based, Canis lupus familiaris; details: in vivo
[19] = tested on: Mast/stem cell growth factor receptor Kit (Homo sapiens), P10721 [UNDEFINED MUTATION]; remark: listed apart in the source

bioavailability [1]: 79%
GI50 [3]: 1380 nM
bioavailability [5]: 100%
GI50 [8]: 3 nM
efflux ratio at 10 µM [10]: 2.6
GI50 [11]: 3 nM
GI50 [12]: 2 nM
solubility [13]: 6 µM (≈ 2.88 µg/mL)
clearance [16]: 7 mL/min/kg
bioavailability [18]: 69%
GI50 [19]: 4 nM
Compound: COCCOc1cc(F)c2c(Nc3ccc(NC(=O)Cn4cc(C(C)C)nn4)cc3)ncnc2c1
Activity [2]: 85%
inhibition [4]: Active
Activity [6]: 0%
inhibition in vivo at 2 mg/kg [7]: > 100%
inhibition in vivo at 2 mg/kg [9]: 5%
Activity [14]: 75%
inhibition in vivo at 20 mg/kg [15]: > 100%
inhibition [17]: Active
